Source: ChEMBL document CHEMBL4014347, “Targeting Mycolic Acid Transport by Indole-2-carboxamides for the Treatment of Mycobacterium abscessus Infections” (J Med Chem, 2017)
Activity calls are given as the source filed them.

How the values were obtained:
[1] = tested on: Mycobacteroides abscessus; assay: Antibacterial activity against Mycobacterium abscessus CIP_PIPD1 harboring MAB_4508 g925c/A309P mutant after 3 to 5 days by two fold serial dilution method; format: functional
In short: (§1)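 Broth microdilution in cation-adjusted Mueller−Hinton broth per CLSI; inoculum 5 × 10^6 CFU/mL of exponential-phase bacteria; two-fold serial dilutions, solvent-only wells as control; 30 °C for 3−5 days; MIC read visually and confirmed by absorbance at 560 nm; triplicate on three independent occasions.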

[2] = tested on: Mycobacteroides abscessus; assay: Antibacterial activity against CF patient derived Mycobacterium abscessus subsp. massiliense isolate 210 rough variant after 3 to 5 days by two fold serial dilution method; format: functional; in short: as §1
[3] = tested on: Mycobacteroides abscessus; assay: Antibacterial activity against CF patient derived Mycobacterium abscessus subsp. abscessus isolate 2648 rough variant after 3 to 5 days by two fold serial dilution method; format: functional; in short: as §1
[4] = tested on: Mycobacteroides abscessus; assay: Antibacterial activity against CF patient derived Mycobacterium abscessus subsp. abscessus isolate 2524 rough variant after 3 to 5 days by two fold serial dilution method; format: functional; in short: as §1
[5] = tested on: Mycobacteroides abscessus; assay: Antibacterial activity against CF patient derived Mycobacterium abscessus subsp. massiliense isolate 212 smooth variant after 3 to 5 days by two fold serial dilution method; format: functional; in short: as §1
[6] = tested on: Mycobacteroides abscessus; assay: Antibacterial activity against CF patient derived Mycobacterium abscessus subsp. massiliense isolate 122 smooth variant after 3 to 5 days by two fold serial dilution method; format: functional; in short: as §1
[7] = tested on: Mycobacteroides abscessus; assay: Antibacterial activity against non CF patient derived Mycobacterium abscessus subsp. abscessus isolate CIP104536 rough variant after 3 to 5 days by two fold serial dilution method; format: functional; in short: as §1
[8] = Antibacterial activity against CF patient derived Mycobacterium abscessus subsp. bolletii isolate 97 smooth variant after 3 to 5 days by two fold serial dilution method; format: functional; conditions: Mycobacteroides abscessus; in short: as §1
[9] = tested on: Mycobacteroides abscessus; assay: Antibacterial activity against CF patient derived Mycobacterium abscessus subsp. massiliense isolate 107 smooth variant after 3 to 5 days by two fold serial dilution method; format: functional; in short: as §1
[10] = Antibacterial activity against non CF patient derived Mycobacterium abscessus subsp. bolletii isolate 19 rough variant after 3 to 5 days by two fold serial dilution method; format: functional; conditions: Mycobacteroides abscessus; in short: as §1
[11] = Antibacterial activity against non CF patient derived Mycobacterium abscessus subsp. bolletii isolate 17 smooth variant after 3 to 5 days by two fold serial dilution method; format: functional; conditions: Mycobacteroides abscessus; in short: as §1
[12] = tested on: Mycobacteroides abscessus; assay: Antibacterial activity against CF patient derived Mycobacterium abscessus subsp. massiliense isolate 140 smooth variant after 3 to 5 days by two fold serial dilution method; format: functional; in short: as §1
[13] = tested on: Mycobacteroides abscessus; assay: Antibacterial activity against CF patient derived Mycobacterium abscessus subsp. abscessus isolate 1298 smooth variant after 3 to 5 days by two fold serial dilution method; format: functional; in short: as §1
[14] = tested on: Mycobacteroides abscessus; assay: Antibacterial activity against Mycobacterium abscessus CIP104536 smooth variant harboring pMV261 MAB_4508 wild type at 0.5 to 1 ug/ml after 3 days; format: functional
In short: (§2)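 M. abscessus overexpressing wild-type or A309P MAB_4508 from pMV261 plated on 7H10 agar with 10% OADC containing drug; plates incubated at 30 °C for 3 days before growth inspection.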

[15] = tested on: Mycobacteroides abscessus; assay: Antibacterial activity against Addison's disease patient derived Mycobacterium abscessus subsp. massiliense isolate CIP108297 rough variant after 3 to 5 days by two fold serial dilution method; format: functional; in short: as §1
[16] = tested on: Mycobacteroides abscessus; assay: Antibacterial activity against non CF patient derived Mycobacterium abscessus subsp. abscessus isolate 3022 rough variant after 3 to 5 days by two fold serial dilution method; format: functional; in short: as §1
[17] = tested on: Mycobacteroides abscessus; assay: Antibacterial activity against CF patient derived Mycobacterium abscessus subsp. abscessus isolate 3321 smooth variant after 3 to 5 days by two fold serial dilution method; format: functional; in short: as §1
[18] = tested on: Mycobacteroides abscessus; assay: Antibacterial activity against CF patient derived Mycobacterium abscessus subsp. massiliense isolate 111 smooth variant after 3 to 5 days by two fold serial dilution method; format: functional; in short: as §1
[19] = tested on: Mycobacteroides abscessus; assay: Antibacterial activity against Addison's disease patient derived Mycobacterium abscessus subsp. massiliense isolate CIP108297 smooth variant after 3 to 5 days by two fold serial dilution method; format: functional; in short: as §1
[20] = tested on: Mycobacteroides abscessus; assay: Antibacterial activity against Mycobacterium abscessus CIP104536 smooth variant assessed as reduction in viable colony forming unit at […] after 4 days by time-kill assay; format: functional
[21] = tested on: Mycobacteroides abscessus; assay: Antibacterial activity against CF patient derived Mycobacterium abscessus subsp. massiliense isolate 100 smooth variant after 3 to 5 days by two fold serial dilution method; format: functional; in short: as §1
[22] = tested on: Mycobacteroides abscessus; assay: Inhibition of MmpL3 in Mycobacterium abscessus CIP104536 smooth variant assessed as reduction in trehalose dimycolate synthesis up to 6.2 ug/ml preincubated for 1 hr followed by [14C]acetic acid addition measured after 2 hrs by TLC based autoradiography analysis
In short: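 Exponential cultures in 7H9 with OADC exposed to increasing drug concentrations for 1 h at 37 °C with agitation, then labelled with 1 μCi/mL [14C]acetate (56 mCi/mmol) for 2 h; apolar lipids (TMM, TDM) run on TLC in chloroform/methanol/water 40:8:1; MAME and arabinogalactan-bound mycolates in petroleum ether/acetone 95:5; autoradiography.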

[23] = tested on: Mycobacteroides abscessus; assay: Antibacterial activity against non CF patient derived Mycobacterium abscessus subsp. abscessus isolate CIP104536 smooth variant after 3 to 5 days by two fold serial dilution method; format: functional; in short: as §1
Vero = assay: Cytotoxicity against African green monkey Vero cells; format: cell-based; conditions: Chlorocebus sabaeus
[24] = tested on: Mycobacteroides abscessus; assay: Antibacterial activity against CF patient derived Mycobacterium abscessus subsp. abscessus smooth variant after 3 to 5 days by two fold serial dilution method; format: functional; in short: as §1
[25] = tested on: Mycobacteroides abscessus; assay: Antibacterial activity against Mycobacterium abscessus CIP104536 after 3 to 5 days by two fold serial dilution method; format: functional
In short: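 Broth microdilution per CLSI in cation-adjusted Mueller–Hinton broth; exponential-phase inoculum 5 × 10^6 CFU/mL; two-fold serial dilutions from highest concentration, solvent wells as control; 30 °C for 3−5 days; MIC read visually and confirmed by absorbance at 560 nm; triplicate on three independent occasions.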

[26] = tested on: Mycobacterium tuberculosis; assay: Inhibition of C-terminal His-tagged Mycobacterium tuberculosis Ag85C expressed in Escherichia coli C41 (DE3) at 2.5 to 50 uM after 1 hr by resorufin butyrate-based fluorescence assay
In short: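 Purified Ag85C mycolyltransferase activity measured with the fluorescent probe resorufin butyrate; compounds tested at 2.5 to 50 μM.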

[27] = Antibacterial activity against CF patient derived Mycobacterium abscessus subsp. bolletii isolate 116 smooth variant after 3 to 5 days by two fold serial dilution method; format: functional; conditions: Mycobacteroides abscessus; in short: as §1
[28] = tested on: Mycobacteroides abscessus; assay: Antibacterial activity against Mycobacterium abscessus CIP_OK4-10 harboring MAB_4508 g925c/A309P mutant after 3 to 5 days by two fold serial dilution method; format: functional; in short: as §1
[29] = tested on: Mycobacteroides abscessus; assay: Antibacterial activity against CF patient derived Mycobacterium abscessus subsp. abscessus isolate 2069 smooth variant after 3 to 5 days by two fold serial dilution method; format: functional; in short: as §1
[30] = tested on: Mycobacteroides abscessus; assay: Antibacterial activity against Mycobacterium abscessus CIP104536 smooth variant harboring pMV261 MAB_4508_A309P mutant at 0.5 to 1 ug/ml after 3 days; format: functional; in short: as §2
[31] = Antibacterial activity against CF patient derived Mycobacterium abscessus subsp. bolletii isolate 108 rough variant after 3 to 5 days by two fold serial dilution method; format: functional; conditions: Mycobacteroides abscessus; in short: as §1
[32] = tested on: Mycobacteroides abscessus; assay: Antibacterial activity against non CF patient derived Mycobacterium abscessus subsp. abscessus isolate 2587 smooth variant after 3 to 5 days by two fold serial dilution method; format: functional; in short: as §1
[33] = Antibacterial activity against Mycobacterium abscessus subsp. bolletii isolate CIP108541 smooth variant after 3 to 5 days by two fold serial dilution method; format: functional; conditions: Mycobacteroides abscessus; in short: as §1
[34] = Antibacterial activity against CF patient derived Mycobacterium abscessus subsp. bolletii isolate 112 rough variant after 3 to 5 days by two fold serial dilution method; format: functional; conditions: Mycobacteroides abscessus; in short: as §1
[35] = tested on: Mycobacteroides abscessus; assay: Antibacterial activity against CF patient derived Mycobacterium abscessus subsp. abscessus rough variant after 3 to 5 days by two fold serial dilution method; format: functional; in short: as §1
[36] = Selectivity index, ratio of IC50 for African green monkey Vero cells to MIC=<90 for Mycobacterium tuberculosis; format: toxicity; conditions: read-out: Selectivity Index
[37] = Selectivity index, ratio of IC50 for African green monkey Vero cells to MIC for Mycobacterium abscessus CIP104536; format: toxicity; conditions: read-out: Selectivity Index
[38] = tested on: Mycobacteroides abscessus; assay: Antibacterial activity against CF patient derived Mycobacterium abscessus subsp. massiliense isolate 120 smooth variant after 3 to 5 days by two fold serial dilution method; format: functional; in short: as §1
[39] = tested on: Mycobacterium tuberculosis; assay: Antibacterial activity against Mycobacterium tuberculosis by AlamarBlue assay; format: functional
[40] = Antibacterial activity against CF patient derived Mycobacterium abscessus subsp. bolletii isolate 114 smooth variant after 3 to 5 days by two fold serial dilution method; format: functional; conditions: Mycobacteroides abscessus; in short: as §1
[41] = tested on: Mycobacteroides abscessus; assay: Antibacterial activity against CF patient derived Mycobacterium abscessus subsp. massiliense isolate 185 smooth variant after 3 to 5 days by two fold serial dilution method; format: functional; in short: as §1

O=C(NC1CCCCCC1)c1cc2ccc(Br)cc2[nH]1
inactive: inhibition [26] | Activity [30]
0.0625 µg/mL: MIC [7] | MIC [34]
≥ 512: selectivity ratio [37]
≥ 2050: selectivity ratio [36]
0.5 µg/mL: MIC [31]
1 µg/mL: MIC [27]
32 µg/mL: MIC [1] | MIC [28]
0.0313 µg/mL: MIC=<90 [39]
0.25 µg/mL: MIC [8] | MIC [9] | MIC [19] | MIC [32]
active: Activity [14] | Activity [20] | inhibition [22] Dose-dependent effect
≥ 64 µg/mL: IC50 (Vero)
0.125 µg/mL: MIC [2] | MIC [3] | MIC [4] | MIC [5] | MIC [6] | MIC [10] | MIC [11] | MIC [12] | MIC [13] | MIC [15] | MIC [16] | MIC [17] | MIC [18] | MIC [21] | MIC [23] | MIC [24] | MIC [25] | MIC [29] | MIC [33] | MIC [35] | MIC [38] | MIC [40] | MIC [41]
